Each structure is given as a SMILES string. The source made the active and inactive calls. The calls are words filed in the database; no cut-off is given here.

For assay [1], the target named is T1, Retinoic acid receptor RXR-alpha (Homo sapiens) (UniProt P19793).
T1 sequence (whole entry): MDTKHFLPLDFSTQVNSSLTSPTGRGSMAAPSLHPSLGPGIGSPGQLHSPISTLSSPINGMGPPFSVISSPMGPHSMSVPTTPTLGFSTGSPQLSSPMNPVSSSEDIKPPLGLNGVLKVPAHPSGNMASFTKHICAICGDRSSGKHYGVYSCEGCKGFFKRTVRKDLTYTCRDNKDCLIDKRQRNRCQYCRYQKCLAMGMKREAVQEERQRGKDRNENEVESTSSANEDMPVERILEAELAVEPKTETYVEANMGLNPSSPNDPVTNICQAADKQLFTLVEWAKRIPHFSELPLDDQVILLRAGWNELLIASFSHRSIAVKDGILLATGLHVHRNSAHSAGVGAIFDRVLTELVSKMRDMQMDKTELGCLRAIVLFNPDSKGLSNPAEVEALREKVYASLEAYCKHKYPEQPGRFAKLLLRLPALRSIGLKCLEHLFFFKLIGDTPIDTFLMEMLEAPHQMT
Briefly: Agonist activity at human RXR-alpha expressed in HEK293 cells coexpressing with pCMX-beta-gal at 10 uM after 24 to 48 hrs by luciferase reporter gene assay. The class given is cell-based. For orientation: Reporter assays use an easily measured gene product as a stand-in for the process of interest.

In assay [2] the target is T1, Retinoic acid receptor RXR-alpha (Homo sapiens). Briefly: (§1) Agonist activity at human RXR-alpha expressed in HEK293 cells coexpressing with pCMX-beta-gal after 24 to 48 hrs by luciferase reporter gene assay. The class given is cell-based. The procedure, abridged: (§2)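 HEK293 cells transfected by calcium phosphate with 60 ng pCMX-hRXR-α, 150 ng CRBPII-tk-Luc and 30 ng pCMX-β-gal plus carrier pUC18 (600 ng DNA per well). After 8 h the cells were washed and exposed to compound in medium with 10% FBS for 24−48 h. Luciferase was normalized to β-galactosidase. Triplicate or quadruplicate; representative of three independent experiments; EC50 from dose-response.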

The next assay deals with 3T3-L1. Briefly: Activation of PPARgamma/RXR heterodimer in mouse 3T3-L1 cell assessed as induction of adipogenesis at 1 uM after 6 days by Oil red O-staining. The class given is cell-based. The procedure, abridged: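 3T3-L1 cells grown to confluence, 2 days later induced 48 h with 10% FBS, 5 μg/mL insulin, 0.25 μM dexamethasone, 0.5 mM IBMX, then 48 h insulin-only medium; compounds in DMSO added to postdifferentiation medium for 4 days. Formalin-fixed (10%, 1 h, RT), stained with Oil red O, washed, visualized.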

The nature of assay [3]: Activation of LXR in mouse C2C12 cells assessed as induction of ApoD mRNA expression at 1 uM after 24 hrs in presence of T0901317 by quantitative RT-PCR analysis. The class given is cell-based. The procedure, abridged:
(§3)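 C2C12 myoblasts grown in DMEM/10% FBS, differentiated at confluence in 2% horse serum, medium changed every other day for 5 days; myotubes treated 24 h with or without T0901317 (1 μM). Total RNA, DNase-treated, oligo(dT) RT from 0.5 μg, SYBR green qPCR; normalized to β-actin (delta-delta Ct), fold over vehicle; mean ± SD of four determinants, one of two experiments.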

Assay [4] is described as follows: Activation of LXR in mouse C2C12 cells assessed as induction of FAS mRNA expression at 1 uM after 24 hrs in presence of T0901317 by quantitative RT-PCR analysis. The class given is cell-based. The procedure, abridged: as §3
For assay [5], the target named is T2, Peroxisome proliferator-activated receptor delta (Mus musculus) (UniProt P35396).
T2 sequence (whole entry): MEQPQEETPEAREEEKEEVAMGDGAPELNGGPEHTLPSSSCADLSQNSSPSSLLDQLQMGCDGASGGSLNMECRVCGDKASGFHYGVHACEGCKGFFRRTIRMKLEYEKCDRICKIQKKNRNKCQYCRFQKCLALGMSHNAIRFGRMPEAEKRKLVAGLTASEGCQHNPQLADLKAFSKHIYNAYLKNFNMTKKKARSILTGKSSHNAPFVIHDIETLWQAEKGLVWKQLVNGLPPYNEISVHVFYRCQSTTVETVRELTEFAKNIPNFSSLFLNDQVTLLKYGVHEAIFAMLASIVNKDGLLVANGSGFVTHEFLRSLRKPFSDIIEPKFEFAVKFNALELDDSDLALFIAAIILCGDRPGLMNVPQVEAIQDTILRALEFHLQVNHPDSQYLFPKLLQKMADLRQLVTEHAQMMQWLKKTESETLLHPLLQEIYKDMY
Briefly: Activation of PPARdelta in mouse C2C12 cells assessed as induction of FABP3 mRNA expression at 1 uM after 24 hrs in presence of GW501516 by quantitative RT-PCR analysis. The class given is cell-based. In outline: (§4)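 Differentiated C2C12 myotubes (2% horse serum, 5 days) exposed 24 h with or without PPARδ agonist GW501516 (1 μM). mRNA quantified by SYBR green real-time RT-PCR, normalized to β-actin by delta-delta Ct, and expressed as fold induction vs vehicle; means ± SD of four determinants from one of two independent experiments; one-way ANOVA with Bonferroni.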

The nature of assay [6]: Activation of LXR in mouse C2C12 cells assessed as induction of lipoprotein lipase mRNA expression at 1 uM after 24 hrs by quantitative RT-PCR analysis. The class given is cell-based. In outline:
as §3

For assay [7], the system named is RAW264.7. Briefly: Activation of RXR/LXR heterodimer in mouse RAW264.7 cells assessed as increase in ABCA1 mRNA level at 1 uM by quantitative RT-PCR analysis. The class given is cell-based. The procedure, abridged: (§5)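 RAW264.7 macrophages in DMEM/10% FBS, exposed 24 h with or without LXR agonist T0901317; ABCA1 mRNA by SYBR green qRT-PCR, β-actin-normalized, fold vs vehicle; means ± SD of three determinants, one of three independent experiments; one-way ANOVA, Bonferroni.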

For assay [8], the system named is F9. Briefly: Activation of RXR/RAR heterodimer in mouse F9 cells assessed as increase in CYP26A1 mRNA level at 1 uM by quantitative RT-PCR analysis in presence of atRA. The class given is cell-based. In outline:
(§6)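 F9 teratocarcinoma cells on 0.2% gelatin-coated dishes in DMEM/10% FBS; 24 h exposure with or without atRA (0.1 μM). CYP26A1 mRNA by qRT-PCR normalized to β-actin, fold vs vehicle; means ± SD of three determinants, one of three experiments; ANOVA/Bonferroni.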

In assay [9] the target is T2, Peroxisome proliferator-activated receptor delta (Mus musculus). The experiment in a line: Activation of PPARdelta in mouse C2C12 cells assessed as induction of FABP3 mRNA expression at 1 uM after 24 hrs by quantitative RT-PCR analysis. The class given is cell-based. The procedure, abridged:
as §4

The subject of assay [10] is RAW264.7. The experiment in a line: Activation of RXR/LXR heterodimer in mouse RAW264.7 cells assessed as potentiation of T0901317-induced increase in ABCA1 mRNA level at 1 uM by quantitative RT-PCR analysis. The class given is cell-based. The procedure, abridged: as §5
Assay [11] has as its target T2, Peroxisome proliferator-activated receptor delta (Mus musculus). Briefly: Activation of PPARdelta in mouse C2C12 cells assessed as induction of CPT1A mRNA expression at 1 uM after 24 hrs by quantitative RT-PCR analysis. The class given is cell-based. The procedure, abridged:
as §4

The subject of assay [12] is F9. The experiment in a line: Activation of RXR/RAR heterodimer in mouse F9 cells assessed as increase in CYP26A1 mRNA level at 1 uM by quantitative RT-PCR analysis. The class given is cell-based. The procedure, abridged: as §6
A short description of assay [13]: Activation of LXR in mouse C2C12 cells assessed as induction of ApoE mRNA expression at 1 uM after 24 hrs in presence of T0901317 by quantitative RT-PCR analysis. The class given is cell-based. In outline: as §3
A short description of assay [14]: Activation of LXR in mouse C2C12 cells assessed as induction of lipoprotein lipase mRNA expression at 1 uM after 24 hrs in presence of T0901317 by quantitative RT-PCR analysis. The class given is cell-based. The procedure, abridged: as §3
Assay [15] concerns the target T2, Peroxisome proliferator-activated receptor delta (Mus musculus). The experiment in a line: Activation of PPARdelta in mouse C2C12 cells assessed as induction of ANGPTL4 mRNA expression at 1 uM after 24 hrs by quantitative RT-PCR analysis. The class given is cell-based. The procedure, abridged: as §4
For a further assay, the species on record is Homo sapiens. Briefly: Activation of RXR/VDR heterodimer in human hepatoma cells assessed as increase in CYP24A1 mRNA level at 1 uM by quantitative RT-PCR analysis. The class given is cell-based. In outline:
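HLE hepatoma cells treated 24 h with or without VD3 (0.1 μM); CYP24A1 mRNA by SYBR green qRT-PCR normalized to β-actin (delta-delta Ct), fold over vehicle; means ± SD of three determinants, representative of three experiments.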

The nature of assay [16]: Activation of LXR in mouse C2C12 cells assessed as induction of SREBP1 mRNA expression at 1 uM after 24 hrs in presence of T0901317 by quantitative RT-PCR analysis. The class given is cell-based. The procedure, abridged:
as §3

A short description of assay [17]: Activation of LXR in mouse C2C12 cells assessed as induction of ABCA1 mRNA expression at 1 uM after 24 hrs in presence of T0901317 by quantitative RT-PCR analysis. The class given is cell-based. The procedure, abridged:
as §3

The target in assay [18] is T1, Retinoic acid receptor RXR-alpha (Homo sapiens). Briefly: Agonist activity at human RXR-alpha expressed in HEK293 cells coexpressing with pCMX-beta-gal at 10 uM after 24 to 48 hrs by luciferase reporter gene assay in presence of PA452 pan-antagonist. The class given is cell-based. The procedure, abridged: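 RXRα reporter in HEK293: cotransfected with RXRα expression vector, luciferase reporter and pCMX-β-gal. Eight hours after transfection, cells were treated with test compound at 10 μM with or without the RXR pan-antagonist PA452 (10 μM). Luciferase was normalized to β-galactosidase. Means ± SD of three determinants; representative of three experiments; one-way ANOVA with Bonferroni's t-test.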

Assay [19] shares this target. Briefly: Binding affinity to RXRalpha (unknown origin) by receptor-SRC1 cofactor complex formation assay. The procedure, abridged:
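Ligand-dependent binding of RXR isotype to coactivator SRC-1 in an NR cofactor kit, detected with HRP-conjugated anti-RXR antibody at OD450. The full agonist CD3254 defined 100% and vehicle 0%. Efficacy was taken as maximum B/Bmax% and potency as EC50.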

In assay [20] the target is T3, Retinoic acid receptor RXR-alpha (Homo sapiens, UniProt P19793).
T3 sequence (P19793 whole entry): T1 sequence (whole entry)
The description is as §1. The class given is cell-based. The procedure, abridged:
as §2

Consider `CC(C)=CCc1cc([C@@H]2CC(=O)c3ccc(O)c(CC=C(C)C)c3O2)cc(CC=C(C)C)c1O`, for which the outcome in [1] was inactive.

As to `CC/C=C\C/C=C\C/C=C\C/C=C\C/C=C\C/C=C\CCC(=O)O`, the ED50 in [2] turned out to be 50 µM.

Regarding `CC(C)CCC[C@@H](C)CCC[C@@H](C)CCCC(C)CC(=O)O` (stereo partly specified), the ED50 in assay [2] amounted to 3 µM.

Compound `C=C1C(=O)O[C@H]2C[C@@H](C)[C@@H]3C=CC(=O)[C@@]3(C)[C@@H](OC(C)=O)[C@H]12` returned an ED50 in assay [2] of 4.9 µM.

Consider `C=C(c1ccc(C(=O)O)cc1)c1cc2c(cc1C)C(C)(C)CCC2(C)C`, for which the outcome (in the assay on 3T3-L1; in assay [3]; in assay [4]; in [5]; with RAW264.7 [7]; with F9 [8]) was Active. In addition, the result (in assay [9]; in the assay on RAW264.7 [10]; in assay [11]; in the assay with F9 [12]; in assay [13]; in assay [15]) was Active. For the same compound, the outcome (in the assay listed under Homo sapiens; in [16]; in [17]) was Active. Moreover, the outcome in [6] and in assay [14] was inactive.

Turning to `CC(C)=CCc1cc([C@@H]2CC(=O)c3ccc(O)c(CC=C(C)C)c3O2)cc2c1OC(C)(C)C(O)C2` (stereo partly specified), the result in [18] and in assay [19] was inactive. For the same compound, in assay [2], the Activity entry was “Dose-dependent effect”. Also, in [20], the midpoint of the response, the EC50, lay at 0.78 µM.

In turn, `C=CCc1ccc(O)c(-c2ccc(O)c(CC=C)c2)c1` displayed an ED50 in assay [2] of 11.8 µM.

These data come from ChEMBL document CHEMBL3351942, “Rexinoids isolated from Sophora tonkinensis with a gene expression profile distinct from the synthetic rexinoid bexarotene” (J Nat Prod, 2014).
